Source: PubChem (The Scripps Research Institute Molecular Screening Center)
LEDGF integ inh = blockers of LEDGF/p75-dependent integrase strand transfer – biochemical, TR-FRET, high throughput, primary screen. HIV-1 integrase (with human LEDGF/p75). inhibition, % at 3.7 µM. actives 0.64% (n = 370,000). TR-FRET IN-LEDGF/p75 DNA integration, Eu/Cy5;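 active means inhibition above the screen-wide mean plus 3 SD, cut at about 13% in these data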;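 further: signal is the Cy5 over europium emission ratio at 671 and 618 nm; 0% = plate median of compound wells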
MBD2 inh = inhibitors of MBD2 binding to methylated DNA, primary screen, biochemical, TR-FRET, DNA-binding domain, human. Methyl-CpG-binding domain protein 2 (Homo sapiens), Q9UBB5. MBD2 binding to methylated oligonucleotide. inhibition, % at 4.4 µM. actives 0.31% (n = 370,000). AID 686964, 2013; in the data active means inhibition above about 13%
TDP2 inh = human TDP2 enzyme inhibitors, primary screen, biochemical, epi absorbance, recombinant enzyme; inhibition, % at 12.8 µM; T5PNP hydrolysis, p-nitrophenol absorbance 415 nm; actives 0.34% (n = 370,000); Tyrosyl-DNA phosphodiesterase 2 (Homo sapiens), O95551;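 active means inhibition above the mean of all tested compounds plus 3 SD, set per campaign, cut at about 25% in these data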;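 further: 0% = DMSO with enzyme and 100% = buffer with substrate but no TDP2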
Target sequence (O95551 whole entry, looked up): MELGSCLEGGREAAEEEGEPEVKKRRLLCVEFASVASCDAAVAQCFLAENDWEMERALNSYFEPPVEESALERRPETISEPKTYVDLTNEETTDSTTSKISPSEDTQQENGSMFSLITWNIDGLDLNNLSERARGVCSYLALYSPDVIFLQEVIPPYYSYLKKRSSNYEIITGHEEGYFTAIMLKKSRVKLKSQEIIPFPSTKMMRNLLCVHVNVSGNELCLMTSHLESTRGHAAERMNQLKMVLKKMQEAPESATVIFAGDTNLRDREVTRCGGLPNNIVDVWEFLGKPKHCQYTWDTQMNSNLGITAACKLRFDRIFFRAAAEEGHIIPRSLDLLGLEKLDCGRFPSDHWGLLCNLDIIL
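Assay system: Recombinant human TDP2 | Quantity: 120 nM TDP2 per well | Incubation: 2 h at 37 °C | Signal: Epi absorbance | Evaluation: Percent inhibition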
UHRF1 MBD2 ctr = UHRF1 methylated DNA binding inhibitors, primary screen, counter-screen for MBD2 inhibitor project, biochemical, TR-FRET, human UHRF1, single concentration; E3 ubiquitin-protein ligase UHRF1 (Homo sapiens), Q96T88; UHRF1 binding to methylated oligo; inhibition, % at 4.4 µM; actives 0.75% (n = 370,000); AID 687016, 2013;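 further: UHRF1 SRA domain binding a hemimethylated CpG hairpin DNA probe; 0% = median of test compound wells and 100% = reference inhibitor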
UHRF1 DNA bind = UHRF1 methylated DNA binding inhibitors, counter-screen for MBD2 inhibitor project, biochemical, TR-FRET, human UHRF1 | shares compounds with MBD2 inh | UHRF1 binding to methylated oligonucleotide | inhibition, % at 4.4 µM | actives 25% (n = 1,000);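 further: UHRF1 SRA domain binding a labeled hemimethylated CpG hairpin DNA; 0% = vehicle only and 100% = reference inhibitor with vehicle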
MBD2 DBD conf = inhibitors of MBD2 binding to methylated DNA, confirmation, biochemical, TR-FRET, DNA-binding domain, human; TR-FRET MBD2-DBD binding to methylated oligonucleotide; shares compounds with MBD2 inh; actives 26% (n = 1,000); AID 720531, 2013; inhibition, % at 4.4 µM; in the data active means inhibition above about 14%
* hit, by the source's call; ! = not confirmed by another sample. A selection: hits, their analogues and other compounds. The true share with any hit is near 1.6%. Unless noted, no stated cut-off is given here; in the data, active means inhibition above about 21%; inactive means the rest.

Results for O=C(Nc1ccc(F)cc1)C1CCN(C(=O)NCc2ccccc2)CC1 ?
LEDGF integ inh: -1.7; MBD2 inh: -0.2; TDP2 inh: -2.9; UHRF1 MBD2 ctr: 6.0

How did O=C1CCC[C@H]2C[C@H](NCc3cccs3)CC[C@]23CCCN13 do in these assays?
LEDGF integ inh: 0.5; MBD2 inh: -7.3; TDP2 inh: 2.5; UHRF1 MBD2 ctr: -5.0

How did C=CCN1C(=O)[C@@H](CC(=O)N2CCCCC2)[C@]2(C(=O)OCC)CCCCC/C=C/12 do in these assays?
LEDGF integ inh: 4.6; MBD2 inh: -1.6; TDP2 inh: 0.2; UHRF1 MBD2 ctr: 0.5

How did Cc1ccc(S(=O)(=O)n2cnc3cc([N+](=O)[O-])ccc32)cc1C do in these assays?
LEDGF integ inh: 3.5; MBD2 inh: 13.8*; TDP2 inh: -3.1; UHRF1 MBD2 ctr: 1.3; UHRF1 DNA bind: 5.6; MBD2 DBD conf: 3.6

Results for O=c1ccc2[n+]([O-])c3ccc(O)cc3oc-2c1 ?
LEDGF integ inh: 60.9*; MBD2 inh: 28.1*; TDP2 inh: 9.2; UHRF1 MBD2 ctr: 78.1*; UHRF1 DNA bind: 72.7*; MBD2 DBD conf: 31.1*

What do the screens show for `O=C(COc1ccccc1C(=O)NCc1ccccc1)Nc1ccc(I)cc1`?
LEDGF integ inh: 1.0; MBD2 inh: -6.7; TDP2 inh: -1.1; UHRF1 MBD2 ctr: -0.3

What do the screens show for `COCCCn1cc(CN2CC(N3CCN(C)CC3)CS2(=O)=O)nn1` (configuration not stated)?
LEDGF integ inh: -1.8; MBD2 inh: 13.5*; TDP2 inh: -2.0; UHRF1 MBD2 ctr: 19.6; UHRF1 DNA bind: 12.3; MBD2 DBD conf: 6.0

How did CCc1nnc(NC(=O)CSc2nnc(CNC(=O)c3ccccc3)o2)s1 do in these assays?
LEDGF integ inh: -0.8; MBD2 inh: 21.8*; TDP2 inh: -4.5; UHRF1 MBD2 ctr: 0.7; UHRF1 DNA bind: 8.8; MBD2 DBD conf: 3.6

Results for COc1cccc(C(=O)N(CCN2CCOCC2)Cc2ccc(OC)c(OC)c2)c1 ?
LEDGF integ inh: 4.9; MBD2 inh: 2.8; TDP2 inh: -14.1; UHRF1 MBD2 ctr: 0.9

How did CCC(C)(C)NC(=O)C(c1cccc(OC)c1OC)N(CCC(C)C)C(=O)CCC(=O)Nc1cc(C)on1 (configuration not stated) do in these assays?
LEDGF integ inh: -6.0; MBD2 inh: -2.3; TDP2 inh: -0.8; UHRF1 MBD2 ctr: 1.9

Results for O=C(C1=C(O)C(=O)N(CCN2CCOCC2)C1c1ccc(Cl)cc1)c1cc2ccccc2o1 (configuration not stated) ?
LEDGF integ inh: 0.6; MBD2 inh: 15.8*; TDP2 inh: 13.7; UHRF1 MBD2 ctr: -2.4; UHRF1 DNA bind: 5.7; MBD2 DBD conf: -1.5

What do the screens show for `COC(=O)[C@H](CC(C)C)N(Cc1cn(Cc2ccc(C)cc2)nn1)S(=O)(=O)c1ccccc1Br`?
LEDGF integ inh: 1.5; MBD2 inh: 18.4*; TDP2 inh: 1.9; UHRF1 MBD2 ctr: 18.9; UHRF1 DNA bind: 6.2; MBD2 DBD conf: 8.4

What do the screens show for `N#CCC[C@H]1CC[C@]2(CCCN(S(=O)(=O)c3ccccc3)C2)O1`?
LEDGF integ inh: -2.2; MBD2 inh: 9.1; TDP2 inh: -4.8; UHRF1 MBD2 ctr: 3.3

How did COc1ccc(-n2nnnc2-c2ccc(S(C)(=O)=O)cc2Cl)cc1 do in these assays?
LEDGF integ inh: 5.0; MBD2 inh: 13.3*; TDP2 inh: 7.6; UHRF1 MBD2 ctr: 24.0*; UHRF1 DNA bind: 0.7; MBD2 DBD conf: 5.3
